ChEMBL document CHEMBL1154352, “Toll-like receptor 7 selective synthetic oligoribonucleotide agonists: synthesis and structure-activity relationship studies” (J Med Chem, 2009)
Active and inactive are the calls of the source. No cut-off for these calls is given here.

Assays:
[1] = molecular target: T1, Toll-like receptor 7 (Homo sapiens) (UniProt Q9NYK1); assay: Activation of human TLR7 expressed in HEK293XL assessed as fold induction of NF-kappaB activity at 50 ug/ml after 18 hrs by reporter gene assay relative to control
T1 sequence (whole entry): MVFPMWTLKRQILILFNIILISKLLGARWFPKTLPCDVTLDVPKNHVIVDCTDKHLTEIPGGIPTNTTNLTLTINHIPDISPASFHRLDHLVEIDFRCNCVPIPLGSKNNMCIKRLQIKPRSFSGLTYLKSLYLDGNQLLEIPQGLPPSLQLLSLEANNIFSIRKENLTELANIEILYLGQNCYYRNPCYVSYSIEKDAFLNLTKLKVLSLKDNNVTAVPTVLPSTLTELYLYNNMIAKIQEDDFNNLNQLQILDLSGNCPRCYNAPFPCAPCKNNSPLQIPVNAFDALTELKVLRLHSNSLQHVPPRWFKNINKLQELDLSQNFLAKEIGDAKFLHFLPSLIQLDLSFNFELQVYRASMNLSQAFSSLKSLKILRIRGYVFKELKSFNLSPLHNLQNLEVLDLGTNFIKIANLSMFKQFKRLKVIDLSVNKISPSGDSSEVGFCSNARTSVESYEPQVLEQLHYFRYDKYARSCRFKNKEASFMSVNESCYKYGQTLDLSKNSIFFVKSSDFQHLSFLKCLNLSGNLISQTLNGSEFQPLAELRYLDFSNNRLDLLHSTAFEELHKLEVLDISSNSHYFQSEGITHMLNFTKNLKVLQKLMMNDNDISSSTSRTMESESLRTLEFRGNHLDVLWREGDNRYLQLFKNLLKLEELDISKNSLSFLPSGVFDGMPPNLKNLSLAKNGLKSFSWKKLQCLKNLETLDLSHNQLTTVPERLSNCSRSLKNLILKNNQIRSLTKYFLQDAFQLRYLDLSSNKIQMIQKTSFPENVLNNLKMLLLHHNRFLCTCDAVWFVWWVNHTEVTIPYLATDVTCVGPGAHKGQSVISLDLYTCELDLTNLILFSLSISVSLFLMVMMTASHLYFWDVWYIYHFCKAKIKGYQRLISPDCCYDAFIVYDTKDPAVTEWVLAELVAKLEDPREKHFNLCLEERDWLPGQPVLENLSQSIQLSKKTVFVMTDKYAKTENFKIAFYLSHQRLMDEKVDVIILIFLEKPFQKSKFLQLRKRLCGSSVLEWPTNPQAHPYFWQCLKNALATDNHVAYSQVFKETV
In short: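 HEK293 cells stably expressing human TLR7 or TLR8, transiently transfected with SEAP reporter plasmid; medium replaced, SIMRA compounds added, 18 h incubation. Supernatant SEAP measured by QuantiBlue; expressed as fold increase in NF-κB activity over PBS control. Tabulated data at 50 μg/mL, representative of three independent experiments.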

Homo sapiens = species: Homo sapiens; assay: Ratio of human TLR7 activity to human TLR8 activity
In short: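 TLR7/TLR8 ratio computed from fold NF-κB (SEAP reporter) activation in HEK293 cells stably expressing human TLR7 versus TLR8, compounds at 50 μg/mL, 18 h exposure; representative of three independent experiments.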

[2] = molecular target: T2, Toll-like receptor 9 (Mus musculus) (UniProt Q9EQU3); assay: Activation of mouse TLR9 expressed in HEK293 assessed as induction of NF-kappaB activity reporter gene assay; format: cell-based
T2 sequence (whole entry): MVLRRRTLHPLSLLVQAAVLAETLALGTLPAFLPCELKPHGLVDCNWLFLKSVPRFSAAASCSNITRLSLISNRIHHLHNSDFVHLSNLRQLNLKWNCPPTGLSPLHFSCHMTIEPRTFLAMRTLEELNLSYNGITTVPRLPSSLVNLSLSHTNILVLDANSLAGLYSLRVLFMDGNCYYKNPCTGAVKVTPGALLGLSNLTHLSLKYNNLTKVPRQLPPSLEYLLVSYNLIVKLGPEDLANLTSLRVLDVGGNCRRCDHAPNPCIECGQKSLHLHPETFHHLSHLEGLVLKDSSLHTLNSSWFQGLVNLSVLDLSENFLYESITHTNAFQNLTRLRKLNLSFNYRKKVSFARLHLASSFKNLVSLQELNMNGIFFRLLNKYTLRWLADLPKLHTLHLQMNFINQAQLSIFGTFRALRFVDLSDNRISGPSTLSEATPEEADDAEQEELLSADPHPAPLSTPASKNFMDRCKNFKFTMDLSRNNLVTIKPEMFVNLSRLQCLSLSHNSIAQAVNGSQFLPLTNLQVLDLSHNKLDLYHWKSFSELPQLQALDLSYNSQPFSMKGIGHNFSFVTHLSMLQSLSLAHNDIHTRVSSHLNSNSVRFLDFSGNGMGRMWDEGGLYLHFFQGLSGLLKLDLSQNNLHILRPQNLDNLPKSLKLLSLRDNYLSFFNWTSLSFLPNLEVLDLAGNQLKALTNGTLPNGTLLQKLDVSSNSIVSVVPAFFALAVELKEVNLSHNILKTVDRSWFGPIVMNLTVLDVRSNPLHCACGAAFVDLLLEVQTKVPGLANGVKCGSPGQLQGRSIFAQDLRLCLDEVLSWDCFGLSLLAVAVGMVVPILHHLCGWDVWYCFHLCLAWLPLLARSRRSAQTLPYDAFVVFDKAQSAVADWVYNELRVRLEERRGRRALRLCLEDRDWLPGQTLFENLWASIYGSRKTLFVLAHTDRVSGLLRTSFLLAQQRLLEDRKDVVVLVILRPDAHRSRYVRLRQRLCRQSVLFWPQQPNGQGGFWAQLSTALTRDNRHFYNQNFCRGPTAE

Splenocyte [3] = assay: Immunomodulatory activity in C57BL/6 mouse splenocytes bearing TLR7 receptor assessed as IL6 release at 100 ug/ml after 24 hrs by ELISA; format: functional, cell-based
In short: (§1)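 C57BL/6 splenocytes in RPMI 1640 with 10% FBS, penicillin/streptomycin, 2 mM L-glutamine, plated at 5 × 10^6 cells/mL; compounds in PBS added, 37 °C for 24 h. Supernatant IL-12 and IL-6 by ELISA; representative of three independent experiments.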

Splenocyte [4] = assay: Immunomodulatory activity in C57BL/6 mouse splenocytes bearing TLR7 receptor assessed as IL12 release at 100 ug/ml after 24 hrs by ELISA; format: functional, cell-based; in short: as §1
PBMC [5] = assay: Immunomodulatory activity in human PBMC assessed as induction of IL12 at 100 ug/ml after 24 hrs; format: functional, cell-based
In short: (§2)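 Human PBMCs plated at 5 × 10^6 cells/mL; compounds dissolved in PBS added at various concentrations, 37 °C for 24 h. Supernatant cytokines/chemokines quantified with human Luminex multiplex kit.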

PBMC [6] = assay: Immunomodulatory activity in human PBMC assessed as induction of TNFalpha at 100 ug/ml after 24 hrs; format: functional, cell-based; in short: as §2
PBMC [7] = assay: Immunomodulatory activity in human PBMC assessed as induction of IFN-alpha at 100 ug/ml after 24 hrs

| SMILES | fold change (FC) [1] | Ratio (Homo sapiens) | Activity [2] | Activity (Splenocyte [3]) | Activity (Splenocyte [4]) | Activity (PBMC [5]) | Activity (PBMC [6]) | IFN-alpha (PBMC [7]) |
| --- | --- | --- | --- | --- | --- | --- | --- | --- |
| Nc1ccn([C@@H]2O[C@H](COP(=O)(S)O[C@H]3[C@@H](O)[C@H](n4ccc5c(=O)[nH]c(N)nc54)O[C@@H]3COP(=O)(S)O[C@H]3[C@@H](O)[C@H](n4cnc5c(N)ncnc54)O[C@@H]3COP(=O)(S)O[C@H]3[C@@H](O)[C@H](n4cnc5c(N)ncnc54)O[C@@H]3COP(=O)(S)O[C@H]3[C@@H](O)[C@H](n4ccc5c(=O)[nH]c(N)nc54)O[C@@H]3COP(=O)(S)O[C@H]3[C@@H](O)[C@H](n4ccc(=O)[nH]c4=O)O[C@@H]3COP(=O)(S)O[C@H]3[C@@H](O)[C@H](n4ccc(=O)[nH]c4=O)O[C@@H]3COP(=O)(S)O[C@H]3[C@@H](O)[C@H](n4cnc5c(N)ncnc54)O[C@@H]3COP(=O)(S)O[C@H]3[C@@H](O)[C@H](n4cnc5c(N)ncnc54)O[C@@H]3CO)[C@@H](OP(=O)(S)OC[C@H]3O[C@@H](n4ccc(=O)[nH]c4=O)[C@H](O)[C@@H]3OP(=O)(S)OC[C@H]3O[C@@H](n4ccc(=O)[nH]c4=O)[C@H](O)[C@@H]3OP(=O)(S)OCC(O)COP(=O)(S)O[C@H]3[C@@H](O)[C@H](n4ccc(=O)[nH]c4=O)O[C@@H]3COP(=O)(S)O[C@H]3[C@@H](O)[C@H](n4ccc(=O)[nH]c4=O)O[C@@H]3COP(=O)(S)O[C@H]3[C@@H](O)[C@H](n4ccc(N)nc4=O)O[C@@H]3COP(=O)(S)O[C@H]3[C@@H](O)[C@H](n4ccc5c(=O)[nH]c(N)nc54)O[C@@H]3COP(=O)(S)O[C@H]3[C@@H](O)[C@H](n4cnc5c(N)ncnc54)O[C@@H]3COP(=O)(S)O[C@H]3[C@@H](O)[C@H](n4cnc5c(N)ncnc54)O[C@@H]3COP(=O)(S)O[C@H]3[C@@H](O)[C@H](n4ccc5c(=O)[nH]c(N)nc54)O[C@@H]3COP(=O)(S)O[C@H]3[C@@H](O)[C@H](n4ccc(=O)[nH]c4=O)O[C@@H]3COP(=O)(S)O[C@H]3[C@@H](O)[C@H](n4ccc(=O)[nH]c4=O)O[C@@H]3COP(=O)(S)O[C@H]3[C@@H](O)[C@H](n4cnc5c(N)ncnc54)O[C@@H]3COP(=O)(S)O[C@H]3[C@@H](O)[C@H](n4cnc5c(N)ncnc54)O[C@@H]3CO)[C@H]2O)c(=O)n1 (stereo partly specified) | 25 | 15.6 | inactive | Active | Active | 401 pg/mL | 29.3 pg/mL | 95.5 pg/mL |
| Nc1ccn([C@@H]2O[C@H](COP(=O)(S)O[C@H]3[C@@H](O)[C@H](n4cnc5c(N)ncnc54)O[C@@H]3CO)[C@@H](OP(=O)(S)OC[C@H]3O[C@@H](n4ccc(=O)[nH]c4=O)[C@H](O)[C@@H]3OP(=O)(S)OC[C@H]3O[C@@H](n4ccc(=O)[nH]c4=O)[C@H](O)[C@@H]3OP(=O)(S)OC[C@H]3O[C@@H](n4ccc5c(=O)[nH]c(N)nc54)[C@H](O)[C@@H]3OP(=O)(S)OC[C@H]3O[C@@H](n4cnc5c(N)ncnc54)[C@H](O)[C@@H]3OP(=O)(S)OC[C@H]3O[C@@H](n4ccc(N)nc4=O)[C@H](O)[C@@H]3OP(=O)(S)OC[C@H]3O[C@@H](n4ccc5c(=O)[nH]c(N)nc54)[C@H](O)[C@@H]3OP(=O)(S)OC[C@H]3O[C@@H](n4cnc5c(N)ncnc54)[C@H](O)[C@@H]3OP(=O)(S)OC[C@H]3O[C@@H](n4ccc(=O)[nH]c4=O)[C@H](O)[C@@H]3OP(=O)(S)OC[C@H]3O[C@@H](n4ccc(=O)[nH]c4=O)[C@H](O)[C@@H]3OP(=O)(S)OCC(O)COP(=O)(S)O[C@H]3[C@@H](O)[C@H](n4ccc(=O)[nH]c4=O)O[C@@H]3COP(=O)(S)O[C@H]3[C@@H](O)[C@H](n4ccc(=O)[nH]c4=O)O[C@@H]3COP(=O)(S)O[C@H]3[C@@H](O)[C@H](n4cnc5c(N)ncnc54)O[C@@H]3COP(=O)(S)O[C@H]3[C@@H](O)[C@H](n4ccc5c(=O)[nH]c(N)nc54)O[C@@H]3COP(=O)(S)O[C@H]3[C@@H](O)[C@H](n4ccc(N)nc4=O)O[C@@H]3COP(=O)(S)O[C@H]3[C@@H](O)[C@H](n4cnc5c(N)ncnc54)O[C@@H]3COP(=O)(S)O[C@H]3[C@@H](O)[C@H](n4ccc5c(=O)[nH]c(N)nc54)O[C@@H]3COP(=O)(S)O[C@H]3[C@@H](O)[C@H](n4ccc(=O)[nH]c4=O)O[C@@H]3COP(=O)(S)O[C@H]3[C@@H](O)[C@H](n4ccc(=O)[nH]c4=O)O[C@@H]3COP(=O)(S)O[C@H]3[C@@H](O)[C@H](n4ccc(N)nc4=O)O[C@@H]3COP(=O)(S)O[C@H]3[C@@H](O)[C@H](n4cnc5c(N)ncnc54)O[C@@H]3CO)[C@H]2O)c(=O)n1 (stereo partly specified) | 16.6 | 7.9 | inactive | Active | Active | 394 pg/mL | 115 pg/mL | 233 pg/mL |
